Experimental data reported in ChEMBL document CHEMBL1151261, “Antineoplastic agents. 509: synthesis of fluorcombstatin phosphate and related 3-halostilbenes(1)” (J Nat Prod, 2005).
In brackets after ≈: the same amount, converted by molar mass. Activity calls are given as the source filed them. The calls are words filed in the database; no cut-off is given here.

Columns and labels:
[1] = system: DU-145; assay: Cytotoxicity against human DU145 cells after 48 hrs by sulforhodamine B assay; type: functional; settings: DU-145, 48 h
In short: (§1)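 Human tumor lines exposed to compound for 48 h, then fixed with trichloroacetic acid and stained with sulforhodamine B (NCI standard protocol); optical density read on a microplate reader. GI50 is the concentration giving a 50% reduction in net protein increase, calculated from optical density data.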

[2] = system: Streptococcus pneumoniae; assay: Antimicrobial activity against Streptococcus pneumoniae ATCC 6303 after 24 hrs by broth microdilution assay; type: functional; settings: ATCC 6303, 24 h
In short: (§2)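 Streptococcus tested by NCCLS broth microdilution in cation-adjusted MHII broth with 3% lysed horse blood. Final inoculum about 5×10^5 CFU/mL; 2-fold compound dilutions from DMSO; DMSO turbidity control; 35 °C without agitation, 24 h. MIC = lowest concentration with no visible growth.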

[3] = system: MCF7; assay: Cytotoxicity against human MCF7 cells after 48 hrs by sulforhodamine B assay; type: functional; settings: MCF7, 48 h; in short: as §1
[4] = system: Candida albicans; assay: Antimicrobial activity against Candida albicans ATCC 90028 at 64 ug/mL after 48 hrs by broth microdilution assay; type: functional, organism-based
In short: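 Yeast NCCLS broth microdilution (M27-A). Inoculum 0.5 to 2.5×10^3 CFU/mL; 2-fold dilutions in 0.165 M MOPS-buffered RPMI 1640, pH 7.0; compound from DMSO, DMSO-only turbidity control; 35 °C without agitation; read at 48 h (Candida). MIC = lowest concentration giving no visible growth.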

[5] = system: SF-268; assay: Cytotoxicity against human SF268 cells after 48 hrs by sulforhodamine B assay; type: functional; settings: SF-268, 48 h; in short: as §1
[6] = system: Micrococcus luteus; assay: Antimicrobial activity against Micrococcus luteus Presque Isle 456 after 24 hrs by broth microdilution assay; type: functional
In short: (§3)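 NCCLS bacterial broth microdilution (M7-A5). Overnight colonies diluted to about 5×10^5 CFU/mL final; 2-fold compound dilutions (DMSO stock) in cation-adjusted Mueller Hinton II broth; DMSO turbidity control; 35 °C without agitation, 24 h. MIC = lowest concentration with optically clear wells.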

[7] = system: Staphylococcus aureus; assay: Antimicrobial activity against Staphylococcus aureus ATCC 29213 after 24 hrs by broth microdilution assay; type: functional; settings: ATCC 29213, 24 h; in short: as §3
[8] = system: Neisseria gonorrhoeae; assay: Antimicrobial activity against Neisseria gonorrhoeae ATCC 49226 after 24 hrs by broth microdilution assay; type: functional; settings: ATCC 49226, 24 h
In short: (§4)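 Neisseria tested by NCCLS broth microdilution in gonococcal typing broth. Final inoculum about 5×10^5 CFU/mL; 2-fold compound dilutions from DMSO; DMSO turbidity control; 37 °C with 5% CO₂ without agitation, 24 h. MIC = lowest concentration with no visible growth.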

[9] = system: Enterococcus faecalis; assay: Antimicrobial activity against Enterococcus faecalis ATCC 29212 at 64 ug/mL after 24 hrs by broth microdilution assay; type: functional, organism-based; in short: as §3
[10] = system: Escherichia coli; assay: Antimicrobial activity against Escherichia coli ATCC 25922 at 64 ug/mL after 24 hrs by broth microdilution assay; type: functional, organism-based; in short: as §3
[11] = system: Cryptococcus neoformans; assay: Antimicrobial activity against Cryptococcus neoformans ATCC 90112 after 72 hrs by broth microdilution assay; type: functional; settings: ATCC 90112, 72 h
In short: (§5)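 Yeast NCCLS broth microdilution (M27-A). Inoculum 0.5 to 2.5×10^3 CFU/mL; 2-fold dilutions in 0.165 M MOPS-buffered RPMI 1640, pH 7.0; compound from DMSO, DMSO-only turbidity control; 35 °C without agitation; read at 72 h (Cryptococcus). MIC = lowest concentration giving no visible growth.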

[12] = system: Enterobacter cloacae; assay: Antimicrobial activity against Enterobacter cloacae ATCC 13047 at 64 ug/mL after 24 hrs by broth microdilution assay; type: functional, organism-based; in short: as §3
[13] = system: NCI-H460; assay: Cytotoxicity against human NCI-H460 cells after 48 hrs by sulforhodamine B assay; type: functional; settings: NCI-H460, 48 h; in short: as §1
[14] = system: Stenotrophomonas maltophilia; assay: Antimicrobial activity against Stenotrophomonas maltophilia ATCC 13637 at 64 ug/mL after 24 hrs by broth microdilution assay; type: functional, organism-based; in short: as §3
[15] = system: KM-20L2; assay: Cytotoxicity against human KM20L2 cells after 48 hrs by sulforhodamine B assay; type: functional; settings: KM-20L2, 48 h; in short: as §1
[16] = system: BXPC-3; assay: Cytotoxicity against human BxPC3 cells after 48 hrs by sulforhodamine B assay; type: functional; settings: BXPC-3, 48 h; in short: as §1
[17] = system: P388; assay: Cytotoxicity against mouse P388 cells after 48 hrs by Coulter particle counting; settings: P388, 48 h, read-out: ED50 (the source's name)
[18] = system: Staphylococcus aureus; assay: Antimicrobial activity against Staphylococcus aureus ATCC 29213 at 64 ug/mL after 24 hrs by broth microdilution assay; type: functional, organism-based; in short: as §3
[19] = system: Cryptococcus neoformans; assay: Antimicrobial activity against Cryptococcus neoformans ATCC 90112 at 64 ug/mL after 72 hrs by broth microdilution assay; type: functional, organism-based; in short: as §5
[20] = system: Neisseria gonorrhoeae; assay: Antimicrobial activity against Neisseria gonorrhoeae ATCC 49226 at 64 ug/mL after 24 hrs by broth microdilution assay; type: functional, organism-based; in short: as §4
[21] = system: Micrococcus luteus; assay: Antimicrobial activity against Micrococcus luteus Presque Isle 456 at 64 ug/mL after 24 hrs by broth microdilution assay; type: functional, organism-based; in short: as §3
[22] = system: Streptococcus pneumoniae; assay: Antimicrobial activity against Streptococcus pneumoniae ATCC 6303 at 64 ug/mL after 24 hrs by broth microdilution assay; type: functional, organism-based; in short: as §2
[23] = system: HUVEC; assay: Induction of microtubule depolymerization in HUVEC at 10 uM after 4 hrs; type: functional, cell-based; settings: Homo sapiens
In short: (§6)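 Primary HUVECs from umbilical cords grown in M199 with 20% human serum, CD31-authenticated. About 3×10^4 cells on gelatin-coated coverslips, 24 h at 37 °C, then compound from DMSO for 30 min to 4 h, in duplicate. Cells methanol-fixed, stained with anti-α-tubulin and TRITC secondary plus Hoechst, imaged by confocal microscopy and scored for microtubule damage.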

[24] = system: HUVEC; assay: Induction of microtubule damage in HUVEC at 1 uM after 30 mins; type: functional, cell-based; settings: Homo sapiens; in short: as §6
[25] = system: HUVEC; assay: Induction of microtubule depolymerization in HUVEC at 1 uM after 4 hrs; type: functional, cell-based; settings: Homo sapiens
In short: (§7)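 Primary HUVECs from umbilical cords, grown in M199 with 20% human serum, were seeded (~3×10^4) on gelatin-coated coverslips and grown 24 h at 37 °C. Compound in DMSO was added (final 1, 10 or 100 μM), with duplicate plates. Cells were fixed in ice-cold methanol and immunostained for α-tubulin (TRITC secondary) and with Hoechst. Microtubule disruption was scored by confocal microscopy.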

[26] = system: HUVEC; assay: Induction of microtubule depolymerization in HUVEC at 10 uM after 2 hrs; type: functional, cell-based; settings: Homo sapiens; in short: as §6
[27] = system: HUVEC; assay: Induction of microtubule damage in HUVEC at 1 uM after 1 hr; type: functional, cell-based; settings: Homo sapiens; in short: as §6
[28] = Displacement of [3H]colchicine from tubulin
In short: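 [3H]colchicine binding with 1.0 μM tubulin, 5.0 μM [3H]colchicine and inhibitor at 1.0 μM.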

[29] = system: HUVEC; assay: Induction of microtubule depolymerization in HUVEC at 1 uM after 2 hrs; type: functional, cell-based; settings: Homo sapiens; in short: as §7
[30] = system: HUVEC; assay: Induction of microtubule depolymerization in HUVEC at 10 uM after 30 mins; type: functional, cell-based; settings: Homo sapiens; in short: as §6
[31] = Inhibition of tubulin polymerization
In short: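 Turbidimetry at 350 nm. Compound at varying concentrations preincubated with 10 μM (1.0 mg/mL) purified tubulin, chilled on ice, then 0.4 mM GTP added and polymerization followed at 30 °C. Extent of polymerization at 20 min measured.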

[32] = system: HUVEC; assay: Induction of microtubule depolymerization in HUVEC at 10 uM after 1 hr; type: functional, cell-based; settings: Homo sapiens; in short: as §6
[33] = Cytotoxicity against HUVEC; type: cell-based; settings: human, HUVEC cells; read-out: ED50 (the source's name)
In short: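 Commercial HUVECs grown in EGM-2 medium. Growth measured by the sulforhodamine B assay: 48 h exposure, TCA fixation, SRB stain, optical density read. ED50 = concentration giving 50% inhibition, taken from plotted data.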

[34] = system: HUVEC; assay: Reduction of junction numbers in HUVEC at 0.001 ug/mL; type: functional, cell-based; settings: Homo sapiens
In short: (§8)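 Matrigel cord formation (NCI DTP protocol). Commercial HUVECs in EGM-2; Matrigel polymerized 15 min at RT then 30 min at 37 °C; 100 μL of 2×10^5 cells/mL plus compound solution; 24 h incubation. Imaged by inverted microscope; cord length and junction number compared with untreated controls.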

[35] = system: HUVEC; assay: Induction of microtubule damage in HUVEC at 1 uM after 4 hrs; type: functional, cell-based; settings: Homo sapiens; in short: as §6
[36] = system: HUVEC; assay: Reduction of cord length in HUVEC at 0.001 ug/mL; type: functional, cell-based; settings: Homo sapiens; in short: as §8
[37] = system: HUVEC; assay: Reduction of junction numbers in HUVEC at 0.01 ug/mL; type: functional, cell-based; settings: Homo sapiens; in short: as §8
[38] = system: HUVEC; assay: Induction of microtubule damage in HUVEC at 1 uM after 2 hrs; type: functional, cell-based; settings: Homo sapiens; in short: as §6
[39] = system: HUVEC; assay: Reduction of cord length in HUVEC at 0.01 ug/mL; type: functional, cell-based; settings: Homo sapiens; in short: as §8

SMILES	GI50 [1]	MIC [2]	GI50 [3]	Activity [4]	GI50 [5]	MIC [6]	MIC [8]	Activity [9]	Activity [10]	MIC [11]	Activity [12]	GI50 [13]	Activity [14]	GI50 [15]	GI50 [16]	EC50 [17]	Activity [18]	Activity [23]	Activity [24]	Activity [26]	further results
COc1ccc(/C=C/c2cc(F)c(OC)c(OC)c2)cc1O	0.18 mg/L (≈ 0.591 µM)	64 mg/L (≈ 210 µM)	0.051 mg/L (≈ 0.168 µM)	inactive	0.35 mg/L (≈ 1.15 µM)	16 mg/L (≈ 52.6 µM)	8 mg/L (≈ 26.3 µM)	inactive	inactive	64 mg/L (≈ 210 µM)	inactive	0.18 mg/L (≈ 0.591 µM)	inactive	0.53 mg/L (≈ 1.74 µM)	2.2 mg/L (≈ 7.23 µM)	0.253 mg/L (≈ 0.831 µM)	–	–	–	–	MIC [7]: 32 mg/L (≈ 105 µM)
COc1ccc(/C=C/c2cc(Br)c(OC)c(OC)c2)cc1O	0.13 mg/L (≈ 0.356 µM)	–	0.14 mg/L (≈ 0.383 µM)	inactive	0.18 mg/L (≈ 0.493 µM)	–	–	inactive	inactive	–	inactive	0.15 mg/L (≈ 0.411 µM)	inactive	1.2 mg/L (≈ 3.29 µM)	1.6 mg/L (≈ 4.38 µM)	0.0174 mg/L (≈ 0.0476 µM)	inactive	–	–	–	Activity [19]: inactive; Activity [20]: inactive; Activity [21]: inactive; Activity [22]: inactive
COc1ccc(/C=C\c2cc(Cl)c(OC)c(OC)c2)cc1O	0.00025 mg/L (≈ 0.000779 µM)	32 mg/L (≈ 99.8 µM)	0.0026 mg/L (≈ 0.00811 µM)	inactive	< 0.0009 mg/L	32 mg/L (≈ 99.8 µM)	16 mg/L (≈ 49.9 µM)	inactive	inactive	64 mg/L (≈ 200 µM)	inactive	0.00026 mg/L (≈ 0.000811 µM)	inactive	0.27 mg/L (≈ 0.842 µM)	0.32 mg/L (≈ 0.998 µM)	0.0024 mg/L (≈ 0.00748 µM)	inactive	Active	Active	Active	Activity [25]: Active; Activity [27]: Active; Activity [28]: 85%; Activity [29]: Active; Activity [30]: Active; IC50 [31]: 1.6 µM; Activity [32]: Active
COc1ccc(/C=C\c2cc(F)c(OC)c(OC)c2)cc1O [FLUORCOMBSTATIN]	0.0019 mg/L (≈ 0.00624 µM)	64 mg/L (≈ 210 µM)	< 0.0027 mg/L	inactive	< 0.0016 mg/L	32 mg/L (≈ 105 µM)	32 mg/L (≈ 105 µM)	inactive	inactive	64 mg/L (≈ 210 µM)	inactive	< 0.0032 mg/L	inactive	> 1 mg/L	0.745 mg/L (≈ 2.45 µM)	< 0.002 mg/L	inactive	Active	Active	Active	CC50 [33]: 0.00025 mg/L (≈ 0.000822 µM); Activity [34]: Active; Activity [35]: Active; Activity [27]: Active; Activity [28]: 75%; Activity [36]: Active; Activity [37]: Active; Activity [38]: Active; Activity [30]: Active; IC50 [31]: 1.5 µM; Activity [32]: Active; Activity [39]: Active
